Test [1] concerns the target T1, NmeIPMSR32Q (Neisseria meningitidis serogroup B, UniProt Q9JZG1, R32Q).
T1 sequence (Q9JZG1 1-517 R32Q): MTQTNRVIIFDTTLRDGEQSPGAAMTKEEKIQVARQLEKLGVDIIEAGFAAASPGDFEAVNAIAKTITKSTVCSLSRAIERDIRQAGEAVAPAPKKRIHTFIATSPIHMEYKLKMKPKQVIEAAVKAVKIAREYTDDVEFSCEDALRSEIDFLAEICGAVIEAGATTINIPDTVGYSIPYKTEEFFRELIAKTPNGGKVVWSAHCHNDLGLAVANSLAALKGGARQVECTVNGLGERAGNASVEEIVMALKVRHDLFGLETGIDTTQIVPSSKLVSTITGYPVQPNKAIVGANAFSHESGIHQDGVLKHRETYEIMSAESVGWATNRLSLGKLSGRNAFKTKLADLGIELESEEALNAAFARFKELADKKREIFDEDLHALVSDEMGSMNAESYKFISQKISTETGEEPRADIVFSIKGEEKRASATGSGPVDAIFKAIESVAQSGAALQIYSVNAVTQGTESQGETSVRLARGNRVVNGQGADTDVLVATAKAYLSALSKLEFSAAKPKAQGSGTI
The experiment in a line: DTP-coupled kinetic assay. The class given is biochemical. Conditions: homodimer R32Q, apparent Km. Summed up:
(§1)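 E. coli BL21(DE3)-expressed enzyme, TEV-cleaved and SEC-purified; variant homodimers taken as the StrepTrap flow-through. CoA release monitored with DTP at 324 nm (ε = 1.98 × 10⁴ l × M⁻¹ cm⁻¹), 25 °C. Mix: 100 μM DTP, 20 mM KCl, 20 mM MgCl₂, 3.0 × 10⁻² μM enzyme, 50 mM HEPES pH 7.5, started with α-KIV. One substrate held at 300 μM, the other varied.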

The target in test [2] is T2, NmeIPMSR470Q (Neisseria meningitidis serogroup B, UniProt Q9JZG1, R470Q).
T2 sequence (Q9JZG1 1-517 R470Q): T1 sequence (Q9JZG1 1-517 R32Q) with Q32R, R470Q
The experiment in a line: DTP-coupled kinetic assay. The class given is biochemical. Conditions: homodimer R470Q, apparent Km. The method in brief:
as §1

Test [3] deals with T3, NmeIPMS (Neisseria meningitidis serogroup B, UniProt Q9JZG1).
T3 sequence (Q9JZG1 1-517): T1 sequence (Q9JZG1 1-517 R32Q) with Q32R
Description: DTP-coupled kinetic assay. The class given is biochemical. Particulars: read-out: Km^KIV; WT NmeIPMS; apparent Km; AcCoA fixed at 300 μM; 25 °C, pH 7.5. The method in brief: as §1

The target of test [4] is T4, NmeIPMSR470Q^hetero (Neisseria meningitidis serogroup B, UniProt Q9JZG1, R470Q).
T4 sequence (Q9JZG1 1-517 R470Q): T1 sequence (Q9JZG1 1-517 R32Q) with Q32R, R470Q
T4 sequence (Q9JZG1 1-517): T1 sequence (Q9JZG1 1-517 R32Q) with Q32R
Description: waterLOGSY NMR Leu binding assay.

Test [5] concerns the target T3, NmeIPMS. Description: waterLOGSY NMR Leu binding assay. Summed up: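 Leu titrated at 0, 50, 150, 250, 500 and 750 μM in 10 mM HEPES pH 8.0, 3 mM MgCl₂, 3 mM KCl, 10% D₂O. Each sample recorded first without enzyme, then with 10 μM untagged enzyme. ¹H spectra at 600 MHz, 25 °C, without a water flipback pulse. KD fitted from the isotherm of corrected waterLOGSY intensity change against ligand concentration.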

Test [6] concerns the target T5, NmeIPMSR32Q^hetero (Neisseria meningitidis serogroup B, UniProt Q9JZG1, R32Q).
T5 sequence (Q9JZG1 1-517 R32Q): T1 sequence (Q9JZG1 1-517 R32Q)
T5 sequence (Q9JZG1 1-517): T1 sequence (Q9JZG1 1-517 R32Q) with Q32R
Description: waterLOGSY NMR Leu binding assay.

The target in test [7] is T1, NmeIPMSR32Q. The experiment in a line: waterLOGSY NMR Leu binding assay.
Test [8] deals with T1, NmeIPMSR32Q. The experiment in a line: Leu inhibition assay. In kind it is biochemical.
For test [9], the target named is T2, NmeIPMSR470Q. Description: Leu inhibition assay. In kind it is biochemical.
The target of test [10] is T2, NmeIPMSR470Q. Description: waterLOGSY NMR Leu binding assay.
[11] abbreviates: read-out: Km^AcCoA, α-KIV fixed at 300 μM.
The mark [12] stands for this setting: read-out: Km^KIV, AcCoA fixed at 300 μM.

Residue numbers refer to the chain shown, from its start. Where two headings read alike, the source gives them in different places.

Among the data in PMC9860122 (The Journal of Biological Chemistry, 2022) are Km, Kd and Ki values, retold here.

One may read the Km as the substrate concentration at which the rate is half of its maximum. Broadly, the Kd is a measure of binding affinity in units of concentration. The term Ki denotes the dissociation constant of the complex between target and ligand, obtained from inhibition or displacement.

Consider `CC(=O)SCCNC(=O)CCNC(=O)[C@H](O)C(C)(C)COP(=O)(O)OP(=O)(O)OC[C@H]1O[C@@H](n2cnc3c(N)ncnc32)[C@H](O)[C@@H]1OP(=O)(O)O` [AcCoA, acetyl-coenzyme A], for which the Km was 40 ± 5 µM in [1] (setting [11]) and 48 ± 3 µM in test [2] (setting [11]).

For the molecule `CC(C)C(=O)C(=O)O` [KIV, α-ketoisovalerate], the Km in [3] was 37 ± 5 µM; in test [1] (setting [12]), 47 ± 3 µM; in test [2] (setting [12]), 53 ± 6 µM.

Turning to `CC(C)C[C@H](N)C(=O)O` [Leu, leucine], the Kd in test [4] stood at 370 ± 55 µM; in [5], 376 ± 48 µM; in [6] it was 324 ± 65 µM; in [7], 352 ± 37 µM; in test [10] it was 386 ± 72 µM. The Ki in test [8] and in test [9] was > 100 µM throughout.
